From ChEMBL document CHEMBL1275301, “Antihypertensive activity of newer 1,4-dihydro-5-pyrimidine carboxamides: synthesis and pharmacological evaluation” (2010)
Active and inactive are the calls of the source. No cut-off for these calls is given here.

Columns and labels:
Rattus norvegicus [1] = test: Antihypertensive activity against DOCA-salt induced hypertension in albino rat assessed as reduction in systolic blood pressure at 10 mg/kg, po after 300 mins by tail-cuff method; type: functional; settings: Artery, 5 h
How it was run: (§1)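 Rats given DOCA 20 mg/kg s.c. twice weekly in olive oil for 4 weeks, with 1% w/v NaCl as drinking water, reaching systolic 160–180 mm Hg. Rats were trained in restrainer and tail-cuff sessions. Compounds in 0.5% CMC were dosed at 10 mg/kg by oral feeding needle, with vehicle and nifedipine groups. BP was read before dosing and after, with the tail warmed at 37 °C for 2–5 min. Each compound was run three times in one week and readings averaged.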

Rattus norvegicus [2] = test: Antihypertensive activity against DOCA-salt induced hypertension in albino rat assessed as reduction in systolic blood pressure at 10 mg/kg, po after 60 mins by tail-cuff method; type: functional; settings: Artery, 1 h; how it was run: as §1
Rattus norvegicus [3] = test: Antihypertensive activity against DOCA-salt induced hypertension in albino rat assessed as reduction in systolic blood pressure at 10 mg/kg, po after 15 mins by tail-cuff method; type: functional; settings: Artery, 0.25 h; how it was run: as §1
Rattus norvegicus [4] = test: Antihypertensive activity against DOCA-salt induced hypertension in albino rat assessed as reduction in systolic blood pressure at 10 mg/kg, po after 30 mins by tail-cuff method; type: functional; settings: Artery, 0.5 h; how it was run: as §1
Rattus norvegicus [5] = test: Antihypertensive activity against DOCA-salt induced hypertension in albino rat assessed as reduction in systolic blood pressure at 10 mg/kg, po after 120 mins by tail-cuff method; type: functional; settings: Artery, 2 h; how it was run: as §1
Rattus norvegicus [6] = test: Antihypertensive activity against DOCA-salt induced hypertension in albino rat assessed as reduction in systolic blood pressure at 10 mg/kg, po after 180 mins by tail-cuff method; type: functional; settings: Artery, 3 h; how it was run: as §1
Rattus norvegicus [7] = test: Antihypertensive activity against DOCA-salt induced hypertension in albino rat assessed as reduction in systolic blood pressure at 10 mg/kg, po up to 360 mins by tail-cuff method; type: functional, organism-based; design: dose 10 mg/kg; settings: Artery; how it was run: as §1
Rattus norvegicus [8] = test: Antihypertensive activity against DOCA-salt induced hypertension in albino rat assessed as reduction in systolic blood pressure at 10 mg/kg, po after 900 mins by tail-cuff method; type: functional; settings: Artery, 15 h; how it was run: as §1
Rattus norvegicus [9] = test: Antihypertensive activity against DOCA-salt induced hypertension in albino rat assessed as reduction in systolic blood pressure at 10 mg/kg, po after 360 mins by tail-cuff method; type: functional; settings: Artery, 6 h; how it was run: as §1
Rattus norvegicus [10] = test: Antihypertensive activity against DOCA-salt induced hypertension in albino rat assessed as reduction in systolic blood pressure at 10 mg/kg, po after 600 mins by tail-cuff method; type: functional; settings: Artery, 10 h; how it was run: as §1
Rattus norvegicus [11] = test: Antihypertensive activity against DOCA-salt induced hypertension in albino rat assessed as reduction in systolic blood pressure at 10 mg/kg, po after 240 mins by tail-cuff method; type: functional; settings: Artery, 4 h; how it was run: as §1
Rattus norvegicus [12] = test: Antihypertensive activity against DOCA-salt induced hypertension in albino rat assessed as reduction in systolic blood pressure at 10 mg/kg, po after 720 mins by tail-cuff method; type: functional; settings: Artery, 12 h; how it was run: as §1

Structure (SMILES)	inhibition in vivo at 10 mg/kg (Rattus norvegicus [1]) [%]	inhibition in vivo at 10 mg/kg (Rattus norvegicus [2]) [%]	inhibition in vivo at 10 mg/kg (Rattus norvegicus [3]) [%]	inhibition in vivo at 10 mg/kg (Rattus norvegicus [4]) [%]	inhibition in vivo at 10 mg/kg (Rattus norvegicus [5]) [%]	inhibition in vivo at 10 mg/kg (Rattus norvegicus [6]) [%]	Activity (Rattus norvegicus [7])	inhibition in vivo at 10 mg/kg (Rattus norvegicus [8]) [%]	inhibition in vivo at 10 mg/kg (Rattus norvegicus [9]) [%]	inhibition in vivo at 10 mg/kg (Rattus norvegicus [10]) [%]	inhibition in vivo at 10 mg/kg (Rattus norvegicus [11]) [%]	inhibition in vivo at 10 mg/kg (Rattus norvegicus [12]) [%]
CC1=C(C(=O)Nc2ccc([N+](=O)[O-])cc2)C(c2cccc([N+](=O)[O-])c2)N=C(SCc2ccccc2)N1 (stereo unspecified)	25.6	7.7	2.6	4.1	10.3	16.5	Active	14.9	32.5	27.2	21	17.5
CC1=C(C(=O)Nc2ccc(Br)cc2)C(c2ccc(Cl)cc2Cl)N=C(SCc2cccc(Cl)c2)N1 (stereo unspecified)	18.5	6.2	1.5	3.1	8.8	11.9	Active	7.2	20.6	15.4	15.9	11.3
CC1=C(C(=O)Nc2ccc(F)cc2)C(c2ccc([N+](=O)[O-])cc2)N=C(SCc2ccc(F)cc2)N1 (stereo unspecified)	30.3	10.8	3.1	5.7	17	20.1	Active	13.8	33	25.6	25.6	19.6
CC1=C(C(=O)Nc2ccc(Br)cc2)C(c2ccc(Cl)cc2Cl)N=C(SCc2ccccc2Cl)N1 (stereo unspecified)	36.4	11.8	3.1	5.7	16	22.2	Active	16.4	38.1	24.6	28.7	20.6
CC1=C(C(=O)Nc2ccc(Br)cc2)C(c2ccc(Cl)cc2Cl)N=C(SCc2ccccc2)N1 (stereo unspecified)	22.1	6.7	1.5	3.6	10.3	13.4	Active	8.2	24.2	17.4	17.4	11.3
CC1=C(C(=O)Nc2ccc([N+](=O)[O-])cc2)C(c2ccc(Br)cc2)N=C(SCc2ccccc2)N1 (stereo unspecified)	29.7	8.2	2.1	3.6	13.4	19.6	Active	19.5	37.6	27.2	27.7	21.1
COc1ccc(C2N=C(SCc3ccccc3Cl)NC(C)=C2C(=O)Nc2ccc(F)cc2)cc1OC (stereo unspecified)	35.9	11.8	2.6	6.2	17	25.3	Active	21	39.2	30.3	30.3	23.2
CC1=C(C(=O)Nc2ccc(Br)cc2)C(c2ccc(Cl)cc2Cl)N=C(SCc2ccc(F)cc2)N1 (stereo unspecified)	38.5	16.9	3.6	7.7	22.7	28.4	Active	23.1	40.7	33.3	36.4	27.3
